Data reported in the array DNA melting data of Ke et al. (doi:10.1101/2024.01.08.574731).

Assays:
[1] = folding enthalpy; higher = less favourable; fluorescence melt of hairpins on a sequencing array, two-state fit; conditions: sodium 0.088 M
In short: (§1)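 Hairpins were imaged by Cy3 fluorescence on a sequenced MiSeq flow cell with annealed Cy3 and quencher oligos, in 50 mM Na-HEPES pH 8.0, 25 mM NaCl, in 2.5 °C steps up to 60 °C. Bootstrapped two-state fits of normalised signals gave melting temperature and folding enthalpy. Four replicates were combined by inverse variance, and fitted temperatures were raised by 9.35 °C to match UV melts.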

[2] = melting temperature; fluorescence melt of hairpins on a sequencing array, two-state fit, raised by 9.35 °C to match UV melts; conditions: sodium 0.088 M
In short: as §1

| Sequence | folding enthalpy [1] [kcal/mol] | Tm [2] [°C] |
| --- | --- | --- |
| GACCCTACGAAAGTAGTC (((..(((....)))))) | -11.3 | 28 |
| GACCCTGGAAACAGGATC ((.((((....)))).)) | -21.8 | 37.6 |
| GACCGAACGAAAGTTGTC (((..(((....)))))) | -17 | 29.5 |
| GACCGACGAAAGTCGTC (((.(((....)))))) | -10.6 | 45 |
| GACCGAGAAATCGGTC ((((((....)))))) | -34.4 | 59.6 |
| GACCGCGAAAGCGCGTC ((((((....))).))) | -21 | 63.1 |
| GACCGCGAAAGCGTCGTC ((((((....)))..))) | -13.5 | 53.1 |
| GACCGCGGAAACGCGGCC (.(((((....))))).) | -10.1 | 52.5 |
| GACCGGCGAAAGCCAGTC (((.(((....))).))) | -20.2 | 50.7 |
| GACCGGGGAAACCCGACC (..((((....))))..) | -11.4 | 30 |
| GACCGTCCGAAAGGAGTC (((..(((....)))))) | -11.8 | 28.6 |
| GACCGTGGAAACACGGCC (.(((((....))))).) | -13.2 | 50.9 |
| GACCTACGAAAGTATGTC (((.(((....))).))) | -33.4 | 41 |
| GACCTAGGAAACCAGGTC (((((.(....).))))) | -35.3 | 45 |
| GACCTAGGAAACTAGGTC (((((((....))))))) | -42 | 60.5 |
| GACCTGAAAAGGTC (((((....))))) | -27.9 | 59 |
| GACCTGCGAAAGCAGTC (((.(((....)))))) | -12.2 | 48.5 |
| GACCTGCGAAAGCATGTC (((.(((....))).))) | -28.4 | 49.9 |
| GACCTGGGAAACCAAGTC (((.(((....))).))) | -29.7 | 33.4 |
| GACGAACGAAAGTTTGTC (((.(((....))).))) | -43.7 | 54.2 |
| GACGAAGGAAACCTCGTC (((((.(....).))))) | -33 | 46 |
| GACGACGAAAGTCACGTC ((((((....)))..))) | -19.6 | 41.1 |
| GACGACGAAAGTCAGGTC ((((((....)))..))) | -19.9 | 44.3 |

| Sequence | folding enthalpy [1] [kcal/mol] | Tm [2] [°C] |
| --- | --- | --- |
| GACGACGAAAGTCGTGTC ((((((....)))..))) | -10.5 | 59.9 |
| GACGACGGAAACACCGTC ((((..(....)..)))) | -13.2 | 38.2 |
| GACGACGGAAACATCGTC (((((.(....).))))) | -34.2 | 45.7 |
| GACGATGGAAACATCGTC (((((((....))))))) | -41.7 | 67.9 |
| GACGCAACGAAAGTTGTC (((..(((....)))))) | -10 | 34.1 |
| GACGCACGAAAGTGTGTC (((.(((....))).))) | -45.6 | 61.8 |
| GACGCAGAAATGCGTC ((((((....)))))) | -35.9 | 68.5 |
| GACGCAGGAAACTGTGTC (((.(((....))).))) | -39.8 | 52.5 |
| GACGCCCCGAAAGGGGTC (((..(((....)))))) | -7.73 | 40.2 |
| GACGCCGAAAGGCATGTC ((((((....)))..))) | -15.2 | 43.3 |
| GACGCCGAAAGGCCAGTC ((((((....)))..))) | -15 | 40.7 |
| GACGCCGAAAGGCGAGTC ((((((....)))..))) | -8.04 | 43.7 |
| GACGCCGGAAACGGTGTC (((.(((....))).))) | -45.9 | 63.9 |
| GACGCGGCGAAAGCCGTC (((..(((....)))))) | -5.1 | 32.6 |
| GACGCGGGAAACCGTGTC (((.(((....))).))) | -39.4 | 58.2 |
| GACGCTGGAAACAGCATC ((.((((....)))).)) | -12.7 | 41.3 |
| GACGGCGAAAGCCCAGTC ((((((....)))..))) | -13.1 | 41.8 |
| GACGGCGAAAGCCGAGTC ((((((....)))..))) | -8.09 | 45.8 |
| GACGGCGGAAACACCGCC (.(((.(....).))).) | -10.1 | 44.1 |
| GACGGCGGAAACGTCGTC ((((.((....)).)))) | -52.8 | 61.1 |
| GACGGGCGAAAGCCAGTC (((.(((....))).))) | -21.7 | 67.9 |
| GACGGGGGAAACCTCGTC ((((.((....)).)))) | -31.7 | 55.1 |
| GACGGTGAAAACCGTC ((((((....)))))) | -32.1 | 68.5 |

| Sequence | folding enthalpy [1] [kcal/mol] | Tm [2] [°C] |
| --- | --- | --- |
| GACGGTGGAAACGCCGTC (((((.(....).))))) | -37.7 | 62.9 |
| GACGTACGAAAGTAGGTC (((.(((....))).))) | -38.5 | 52.6 |
| GACGTACGAAAGTATGTC (((.(((....))).))) | -43.4 | 54.6 |
| GACGTAGAAATACGTC ((((((....)))))) | -38.5 | 55 |
| GACGTCCGAAAGGAGGTC (((.(((....))).))) | -30.9 | 58.3 |
| GACGTCGGAAACGATGTC (((.(((....))).))) | -52.2 | 54.7 |
| GACGTGCGAAAGCAGGTC (((.(((....))).))) | -36.2 | 62.4 |
| GACGTGGGAAACCACACC (..((((....))))..) | -11.9 | 25.5 |
| GACGTGGGAAACCACATC ((.((((....)))).)) | -17.4 | 34.5 |
| GACGTGGGAAACCATGTC (((.(((....))).))) | -42.7 | 51.4 |
| GACGTGGGAAACCGCGTC ((((.((....)).)))) | -43.8 | 61.5 |
| GACGTTGAAAAACGTC ((((((....)))))) | -33.9 | 60.1 |
| GACGTTGGAAACAACACC (..((((....))))..) | -9.55 | 25.2 |
| GACGTTGGAAACGATGTC (((.(.(....).).))) | -16.9 | 33.4 |
| GACTAACGAAAGTTCGTC (((.(((....))).))) | -30.5 | 42.5 |
| GACTAACGAAAGTTTGTC (((.(((....))).))) | -30.9 | 47 |
| GACTAAGAAATTAGTC ((((((....)))))) | -24.9 | 40.5 |
| GACTAAGCGAAAGCTGTC (((..(((....)))))) | -15 | 45 |
| GACTACCGAAAGGTCGTC (((.(((....))).))) | -39.4 | 48.6 |
| GACTACCGAAAGGTGGTC (((.(((....))).))) | -38.6 | 58.4 |
| GACTACGAAAGTAACGTC ((((((....)))..))) | -16 | 31.8 |
| GACTACGAAAGTACAGTC ((((((....)))..))) | -18.3 | 34 |
| GACTACGAAAGTACGGTC ((((((....)))..))) | -20.4 | 32 |

| Sequence | folding enthalpy [1] [kcal/mol] | Tm [2] [°C] |
| --- | --- | --- |
| GACTACGAAAGTATCGTC ((((((....)))..))) | -20.4 | 31.1 |
| GACTAGGGAAACCCAGTC ((((.((....)).)))) | -30.1 | 40.2 |
| GACTAGGGAAACCTGGTC (((.(((....))).))) | -35.7 | 46.7 |
| GACTAGGGAAACTTAGTC (((((.(....).))))) | -30.1 | 37.9 |
| GACTATGAAAATAGTC ((((((....)))))) | -32.8 | 49.5 |
| GACTATGCGAAAGCAGTC (((..(((....)))))) | -15.3 | 44 |
| GACTATGGAAACATGGTC (((.(((....))).))) | -35.5 | 45.4 |
| GACTCAACGAAAGTTGTC (((..(((....)))))) | -10.2 | 29.9 |
| GACTCACGAAAGTGTGTC (((.(((....))).))) | -38.5 | 53.7 |
| GACTCAGGAAACTGGGTC (((.(((....))).))) | -37.8 | 49.2 |
| GACTCCACGAAAGTGGTC (((..(((....)))))) | -8.79 | 29.5 |
| GACTCCGAAAGGAACGTC ((((((....)))..))) | -15.2 | 36 |
| GACTCCGAAAGGAATGTC ((((((....)))..))) | -17.7 | 38.6 |
| GACTCCGAAAGGACGGTC ((((((....)))..))) | -17.9 | 35.3 |
| GACTCCGAAAGGAGGGTC ((((((....)))..))) | -17 | 50.8 |
| GACTCCGGAAACGGAATC ((.((((....)))).)) | -19.1 | 36.4 |
| GACTCCGGAAACGGAGCC (.(((((....))))).) | -13.6 | 50.5 |
| GACTCGGGAAACCGAATC ((.((((....)))).)) | -18.2 | 35.4 |
| GACTCGGGAAACTGGGTC (((.(.(....).).))) | -29.9 | 38 |
| GACTCTGAAAAGAGTC ((((((....)))))) | -32 | 58 |
| GACTCTGGAAACAGAATC ((.((((....)))).)) | -22.3 | 28.5 |
| GACTGAACGAAAGTTGTC (((..(((....)))))) | -19.5 | 32.8 |
